Results from ChEMBL document CHEMBL1138564, “Microwave-induced synthesis and anti-microbial activities of 7,10,11,12-tetrahydrobenzo[c]acridin-8(9H)-one derivatives” (2009).
Converted amounts (≈) assume the structure as drawn. The source made the active and inactive calls. No cut-off for these calls is given here.

How the values were obtained:
[1] = tested on: Escherichia coli; experiment: Antimicrobial activity against Escherichia coli NCIM 2065 at 1000 ug/disk after 24 hrs by disk diffusion method; type: functional; settings: NCIM 2065, 24 h, read-out: DIZ
In short: (§1)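 Disc diffusion on Mueller–Hinton agar. 100 µl of bacterial suspension at 10⁸ CFU/ml is spread on the plate. Discs carry test compounds at two loadings, dissolved in DMSO; DMSO alone serves as negative control. Ofloxacin disc is the positive reference. Plates are incubated at 37 °C for 24 h, and the inhibition zone diameter is measured.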

[2] = tested on: Bacillus subtilis; experiment: Antimicrobial activity against Bacillus subtilis NCIM 2063 at 500 ug/disk after 24 hrs by disk diffusion method; type: functional; in short: as §1
[3] = tested on: Bacillus subtilis; experiment: Antimicrobial activity against Bacillus subtilis NCIM 2063 at 1000 ug/disk after 24 hrs by disk diffusion method; type: functional; settings: NCIM 2063, 24 h, read-out: DIZ; in short: as §1
[4] = tested on: Bacillus cereus; experiment: Antimicrobial activity against Bacillus cereus NCIM 2155 at 500 ug/disk after 24 hrs by disk diffusion method; type: functional; settings: NCIM 2155, 24 h, read-out: DIZ; in short: as §1
[5] = tested on: Bacillus cereus; experiment: Antimicrobial activity against Bacillus cereus NCIM 2155 at 1000 ug/disk after 24 hrs by disk diffusion method; type: functional; settings: NCIM 2155, 24 h, read-out: DIZ; in short: as §1
[6] = tested on: Aliivibrio fischeri; experiment: Antimicrobial activity against Vibrio fischeri NCIM 2154 at 500 ug/disk after 24 hrs by disk diffusion method; type: functional
In short: (§2)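 Disc diffusion. 100 µl of bacterial suspension at 10⁸ CFU/ml was spread on Mueller–Hinton agar. Discs loaded with test compound dissolved in DMSO were placed on the lawn, with a DMSO-only disc as negative control. Plates were incubated at 37 °C for 24 h, and the inhibition zone diameter was measured.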

[7] = tested on: Rhodococcus corynebacterioides; experiment: Antimicrobial activity against Corynebacterium rubrum NCIM 2252 at 500 ug/disk after 24 hrs by disk diffusion method; type: functional; settings: Rhodococcoides corynebacterioides; in short: as §1
[8] = tested on: Salmonella typhimurium; experiment: Antimicrobial activity against Salmonella Typhimurium NCIM 2501 at 1000 ug/disk after 24 hrs by disk diffusion method; type: functional, Salmonella enterica subsp. enterica serovar Typhimurium; settings: Salmonella enterica, NCIM 2501, 24 h; read-out: DIZ; in short: as §2
[9] = tested on: Salmonella typhimurium; experiment: Antimicrobial activity against Salmonella Typhimurium NCIM 2501 at 500 ug/disk after 24 hrs by disk diffusion method; type: functional, Salmonella enterica subsp. enterica serovar Typhimurium; settings: Salmonella enterica, NCIM 2501, 24 h; read-out: DIZ; in short: as §2
[10] = tested on: Rhodococcus corynebacterioides; experiment: Antimicrobial activity against Corynebacterium rubrum NCIM 2252 at 1000 ug/disk after 24 hrs by disk diffusion method; type: functional; settings: Rhodococcoides corynebacterioides; in short: as §1
[11] = tested on: Staphylococcus; experiment: Antimicrobial activity against Staphylococcus albus NCIM 2178 at 500 ug/disk after 24 hrs by disk diffusion method; type: functional; in short: as §2
[12] = tested on: Staphylococcus; experiment: Antimicrobial activity against Staphylococcus albus NCIM 2178 at 1000 ug/disk after 24 hrs by disk diffusion method; type: functional; in short: as §2
[13] = tested on: Proteus vulgaris; experiment: Antimicrobial activity against Proteus vulgaris NCIM 2027 at 500 ug/disk after 24 hrs by disk diffusion method; type: functional; in short: as §1
[14] = tested on: Proteus vulgaris; experiment: Antimicrobial activity against Proteus vulgaris NCIM 2027 at 1000 ug/disk after 24 hrs by disk diffusion method; type: functional; in short: as §1
[15] = tested on: Aspergillus flavus; experiment: Antimicrobial activity against Aspergillus flavus NCIM 902 at 500 ug/disk after 72 hrs by disk diffusion method; type: functional; settings: NCIM 902, 72 h, read-out: DIZ
In short: (§3)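 Disc diffusion on Sabouraud's dextrose agar. 100 µl of fungal suspension at 10⁶ CFU/ml is spread on the plate. Discs carry test compounds at two loadings in DMSO; DMSO alone is the negative control. Clotrimazole disc is the positive reference. Plates are incubated at 27 °C for 72 h, and the zone of inhibition diameter is measured.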

[16] = tested on: Aspergillus flavus; experiment: Antimicrobial activity against Aspergillus flavus NCIM 902 at 1000 ug/disk after 72 hrs by disk diffusion method; type: functional; settings: NCIM 902, 72 h, read-out: DIZ; in short: as §3
[17] = tested on: Rhodotorula mucilaginosa; experiment: Antimicrobial activity against Rhodotorula rubra NCIM 3174 at 500 ug/disk after 72 hrs by disk diffusion method; type: functional; settings: NCIM 3174, 72 h, read-out: DIZ
In short: (§4)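 Fungal disc diffusion. 100 µl of suspension at 10⁶ CFU/ml was spread on Sabouraud's dextrose agar. Discs carrying test compound in DMSO were applied, with a DMSO-only disc as negative control. Plates were incubated at 27 °C for 72 h, and the zone of inhibition diameter was measured.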

[18] = tested on: Rhodotorula mucilaginosa; experiment: Antimicrobial activity against Rhodotorula rubra NCIM 3174 at 1000 ug/disk after 72 hrs by disk diffusion method; type: functional; settings: NCIM 3174, 72 h, read-out: DIZ; in short: as §4
[19] = tested on: Aspergillus fumigatus; experiment: Antimicrobial activity against Aspergillus fumigatus NCIM 902 at 500 ug/disk after 72 hrs by disk diffusion method; type: functional; in short: as §3
[20] = tested on: Aspergillus parasiticus; experiment: Antimicrobial activity against Aspergillus parasiticus NCIM 904 at 1000 ug/disk after 72 hrs by disk diffusion method; type: functional; settings: NCIM 904, 72 h, read-out: DIZ; in short: as §3
[21] = tested on: Penicillium chrysogenum; experiment: Antimicrobial activity against Penicillium chrysogenum NCIM 707 at 500 ug/disk after 72 hrs by disk diffusion method; type: functional; in short: as §3
[22] = tested on: Lipomyces lipofer; experiment: Antimicrobial activity against Lipomyces lipofer NCIM 3252 at 1000 ug/disk after 72 hrs by disk diffusion method; type: functional; in short: as §3
[23] = tested on: Klebsiella aerogenes; experiment: Antimicrobial activity against Klebsiella aerogenes NCIM 2239 at 500 ug/disk after 24 hrs by disk diffusion method; type: functional; settings: NCIM 2239, 24 h, read-out: DIZ; in short: as §1
[24] = tested on: Pseudomonas aeruginosa; experiment: Antimicrobial activity against Pseudomonas aeruginosa NCIM 2200 at 1000 ug/disk after 24 hrs by disk diffusion method; type: functional; in short: as §1
[25] = tested on: Pseudomonas aeruginosa; experiment: Antimicrobial activity against Pseudomonas aeruginosa NCIM 2200 at 500 ug/disk after 24 hrs by disk diffusion method; type: functional; in short: as §2
[26] = tested on: Aspergillus flavus; experiment: Antimicrobial activity against Aspergillus flavus NCIM 902 after 72 hrs by serial dilution method; type: functional; settings: NCIM 535, 72 h, in the assay text read “NCIM 535” for “NCIM 902”
In short: (§5)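 MIC by broth dilution in Sabouraud's dextrose broth, only for fungi sensitive in disc diffusion. Two-fold serial dilutions of compounds are made in 1 ml broth per tube, range 3.9 to 1000. Inoculated tubes are incubated at 27 °C for 72 h.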

[27] = tested on: Rhodotorula mucilaginosa; experiment: Antimicrobial activity against Rhodotorula rubra NCIM 3174 after 72 hrs by serial dilution method; type: functional; settings: NCIM 3174, 72 h
In short: (§6)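 MIC by broth dilution in Sabouraud's dextrose broth, run only on fungi found sensitive in the disc assay. Twofold serial dilutions were made in 1 ml broth per tube, covering 3.9 to 1000. Inoculated tubes were incubated at 27 °C for 72 h.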

[28] = tested on: Aspergillus parasiticus; experiment: Antimicrobial activity against Aspergillus parasiticus NCIM 904 after 72 hrs by serial dilution method; type: functional; settings: NCIM 904, 72 h; in short: as §5
[29] = tested on: Trichoderma viride; experiment: Antimicrobial activity against Trichoderma viride NCIM 1195 after 72 hrs by serial dilution method; type: functional; settings: NCIM 1195, 72 h; in short: as §6
[30] = tested on: Trichoderma viride; experiment: Antimicrobial activity against Trichoderma viride NCIM 1195 at 1000 ug/disk after 72 hrs by disk diffusion method; type: functional; settings: NCIM 1195, 72 h, read-out: DIZ; in short: as §4
[31] = tested on: Escherichia coli; experiment: Antimicrobial activity against Escherichia coli NCIM 2065 after 24 hrs by serial dilution method; type: functional; settings: NCIM 2065, 24 h
In short: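 Broth dilution MIC in nutrient broth, run only for organisms found sensitive in disc diffusion. Compounds are two-fold serially diluted in 1 ml sterile broth per tube, spanning 3.9 to 1000. Inoculated tubes are incubated at 37 °C for 24 h.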

[32] = tested on: Aliivibrio fischeri; experiment: Antimicrobial activity against Vibrio fischeri NCIM 2154 after 24 hrs by serial dilution method; type: functional; settings: NCIM 2154, 24 h

MIC [26]: 62.5 µg/mL (≈ 169 µM)
MIC [27]: 7.8 µg/mL (≈ 21.1 µM)
MIC [28]: 3.9 µg/mL (≈ 10.6 µM)
MIC [29]: 31.2 µg/mL (≈ 84.4 µM)
MIC [31]: 125 µg/mL (≈ 338 µM)
SMILES: CC1(C)CC(=O)C2=C(C1)Nc1c(ccc3ccccc13)C2c1ccccc1O (configuration not stated)
zone of inhibition at 1000 µg/disc [1]: 8 mm
diameter of the inhibition zone (DIZ) [2]: inactive
zone of inhibition at 1000 µg/disc [3]: 9 mm
zone of inhibition at 500 µg/disc [4]: 7 mm
zone of inhibition at 1000 µg/disc [5]: 10 mm
diameter of the inhibition zone (DIZ) [6]: inactive
diameter of the inhibition zone (DIZ) [7]: inactive
zone of inhibition at 1000 µg/disc [8]: 11 mm
zone of inhibition at 500 µg/disc [9]: 10 mm
diameter of the inhibition zone (DIZ) [10]: inactive
diameter of the inhibition zone (DIZ) [11]: inactive
diameter of the inhibition zone (DIZ) [12]: inactive
diameter of the inhibition zone (DIZ) [13]: inactive
diameter of the inhibition zone (DIZ) [14]: inactive
zone of inhibition at 500 µg/disc [15]: 9 mm
zone of inhibition at 1000 µg/disc [16]: 10 mm
zone of inhibition at 500 µg/disc [17]: 10 mm
zone of inhibition at 1000 µg/disc [18]: 14 mm
diameter of the inhibition zone (DIZ) [19]: inactive
zone of inhibition at 1000 µg/disc [20]: 16 mm
diameter of the inhibition zone (DIZ) [21]: inactive
diameter of the inhibition zone (DIZ) [22]: inactive
zone of inhibition at 500 µg/disc [23]: 7 mm
diameter of the inhibition zone (DIZ) [24]: inactive
diameter of the inhibition zone (DIZ) [25]: inactive
zone of inhibition at 1000 µg/disc [30]: 12 mm
MIC [32]: 125 µg/mL (≈ 338 µM)
